Results on 6 compounds are retold here after paper PMC7007868 (Molecular cancer therapeutics, 2019).

Data set [1] deals with refractory pediatric sarcomas. The note with it: prolonged infusion; cited from earlier work.
The subject of a further data set is MPNST xenograft. Particulars: single agent, twice-daily dosed; cited from earlier work.
Data set [2] concerns human MPNST cells (sNF96.2). Nature of the data set: Alamar blue viability dose response. The data set is classed as cell-based. The note with it: SNF96.2, 72 h, read-out: IC50 growth inhibition. In a few lines:
(§1)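 Human MPNST cells and immortalized Schwann cells were grown at 37°C in humidified 5% CO2 and exposed to test compound for 72 h. Viability was read by alamar blue fluorescence at 590 nm and expressed as percent viable relative to untreated controls. Data are given ± S.D.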
For orientation: The colour change of resazurin is a common sign of viable cells or microbes.

For another data set, the system named is MPNST cells sNF02.2. Nature of the data set: Alamar blue viability dose response. The data set is classed as cell-based, human. Particulars: read-out: IC50 growth inhibition.
The test system of data set [3] is immortalized Schwann cells (ipn02.32λ). Briefly: Alamar blue viability dose response. The data set is classed as cell-based, human. Particulars: 72 hours drug treatment. The procedure, abridged: as §1
Data set [4] can be described thus: Parallel artificial membrane permeation assay. The data set is classed as in vitro ADME. The note with it: PAMPA. Background: PAMPA measures passive passage across an artificial lipid membrane.
The conditions of data set [5]: doses over 0.6 mg/kg daily, by treatment days 6–7; cited from earlier work.
In another data set the test system is FGAR amidotransferase. The note with it: cited from earlier work.
Data set [6] is described as follows: Plasma stability of JHU395, 60 min at 37°C. The data set is classed as in vitro ADME. The note with it: one hour incubation, plasma of multiple species including humans.
For data set [7], the system named is human MPNST cells (sNF96.2) in human plasma. Briefly: Tumor cell-to-plasma partitioning. The data set is classed as in vitro ADME. In a few lines: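 sNF96.2 cells were washed twice in PBS and resuspended in human plasma at 7.5 million cells/mL. Test compound was spiked at 20 µM and incubated 1 h at 37°C, then spun at 1000 × g for 5 min at 4°C. Plasma and PBS-washed cell pellets were stored at -80°C, and intact prodrug and released glutamine antagonist were measured by LC-MS/MS as percent of total. Mean ± S.E.M.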

Data set [8] can be described thus: JHU395 pharmacokinetic analysis. The data set is classed as in vivo, mouse.
Data set [9] in a line: Dose tolerance in non-tumored NPcis mice. The data set is classed as in vivo, mouse. Particulars: 1.2 mg/kg p.o. × 5 days then 0.5 mg/kg p.o. daily, over thirty days.
The test system of the next data set is murine flank MPNST. Briefly: Efficacy in murine flank MPNST model. The data set is classed as in vivo, mouse. The note with it: 1.2 mg/kg p.o. × 5 days, 0.5 mg/kg × 9 days; vehicle 1695 mm^3; p≤0.05.
Another data set concerns glutamine utilization. Briefly: Quantitative glutamine analysis in tumor and plasma. The data set is classed as in vivo, mouse.
Data set [10] in a line: GI, hepatic and brain toxicity assessment during 14 days oral dosing. The data set is classed as in vivo, mouse. In a few lines:
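Flank MPNST mice were dosed orally for 14 days on the efficacy regimen against vehicle (n=9) and weighed thrice weekly as percent change from start. In a subset (n=3–4/condition), jejunum was fixed overnight in 10% neutral buffered formalin, paraffin-embedded, sectioned at ~5 µm and H&E-stained. A veterinary pathologist examined the sections for apoptotic figures and crypt architecture.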

The next data set in a line: Modified Irwin assay. The data set is classed as in vivo, mouse. The note with it: days 0, 8, 15; for modified Irwin battery, autonomic and somatomotor function: B6 flank MPNST mice, oxotremorine 0.5 mg/kg s.c. once. The procedure, abridged: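 B6 flank MPNST mice on the 14-day efficacy dosing regimen or vehicle were scored blind on a modified Irwin autonomic/somatomotor battery on days 0, 8 and 15, including hang time (s) from an inverted wire. A separate cohort (n=5) received oxotremorine 0.5 mg/kg s.c. 30 min before testing as assay control. Scores were averaged and normalized to day-0 vehicle; grip times were compared by multiple t-tests.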

Data set [11] relates to de novo purine biosynthesis (FGAR). Briefly: Quantitative FGAR analysis in tumors. Particulars: JHU395 1.2 mg/kg p.o. The data set is classed as in vivo, mouse. The procedure, abridged: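 B6 flank MPNST mice (n=8/group) were given vehicle or 1.2 mg/kg/dose p.o. for five days. Tumors were snap frozen, homogenized in methanol with 10 µM deuterated N-acetylaspartic acid internal standard (5 µL/mg) and centrifuged at 16,000 × g for 5 min. Supernatants were run by UHPLC–orbitrap full-MS negative mode against an FGAR standard curve in untreated tumor ([…]). Group means were compared by t-test.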

Data set [12] has as its system glutamine incorporation in murine flank MPNST. Briefly: In vivo stable isotope flux analysis. Further details: species or system mouse. Particulars: 1.2 mg/kg/dose p.o. for five days; m+1, m+2 (IMP, AMP), m+3 (GMP). The procedure, abridged:
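B6 flank MPNST mice received vehicle or test compound at 1.2 mg/kg/dose p.o. for five days. On harvest day they were dosed orally, then 30 min later given three 0.2 ml tail-vein injections of 200 mM ¹⁵N₂-glutamine, 15 min apart. Tumors were flash frozen, extracted in cold 80% methanol, dried and redissolved in 50% acetonitrile. Analysis was by C18 ion-pair (tributylamine) LC-Q-TOF MS with natural-abundance correction.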

The conditions of data set [13]: swine and human plasma, at 1 hour; cited from earlier work.
The conditions of data set [14]: swine, cited from earlier work.
For data set [15], the system named is human MPNST cells (sNF96.2). Nature of the data set: Glutamine titration, alamar blue growth. The data set is classed as cell-based. The note with it: SNF96.2, 72 h, read-out: EC50 of glutamine to rescue growth. The procedure, abridged: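 sNF96.2 cells were plated at 1500–2000 cells/well in standard medium. The next day the medium was replaced with glutamine-free medium made with dialyzed FBS, and fixed glutamine concentrations were added across the plate. After 72 h, growth was read by alamar blue fluorescence at 590 nm as percent growth (± S.D.).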

Data set [16] deals with immortalized Schwann cells (ipn02.32λ). Nature of the data set: Glutamine titration, alamar blue growth. The data set is classed as cell-based. The note with it: Homo sapiens, 72 h, read-out: EC50 of glutamine to rescue growth.
Where [17] appears, read: 20 μM JHU395, one hour, sNF96.2 cells in human plasma.
Setting [18] is: B6 mice, thirty minutes after JHU395 1.2 mg/kg oral.
The mark [19] stands for this setting: flank tumored mice, JHU395 1.2 mg/kg oral.

Where two headings read alike, the source gives them in different places.

`Sc1ncnc2nc[nH]c12` [6-MP, 6-mercaptopurine]: in data set [1], the disease stabilization entry is listed as “approximately 25%”.
Regarding `O=C(Cc1cccc(OC(F)(F)F)c1)Nc1ccc(CCCCc2nnc(NC(=O)Cc3ccccn3)s2)nn1` [CB-839], the MPNST xenograft growth entry in the data set with MPNST xenograft is recorded as “partially decreased”.
For the compound `[N-]=[N+]=CC(=O)CC[C@H](N)C(=O)O` [DON, 6-diazo-5-oxo-L-norleucine, reference compound], the half-inhibitory concentration (IC50) in [2] was 9.8 µM; in the data set on MPNST cells sNF02.2 (Homo sapiens, 72 h), 2.4 µM. In addition, the “effect on growth of immortalized Schwann cells” value in data set [3] is recorded as “minimally affected”. Besides, in data set [4] (pH 7), the Papp at 5 h, 20 μM is 0.0095 ×10⁻⁶ cm/s. Moreover, in data set [5], the weight loss is given as roughly 20%. Besides, in the data set on FGAR amidotransferase, the “concentration inhibiting the enzyme that converts FGAR to FGAM” value is on record as “low micromolar levels”.
With `CC(C)OC(=O)[C@H](CCC(=O)C=[N+]=[N-])NC(=O)OC(OC(=O)C(C)(C)C)c1ccccc1` (some centres unmarked) [JHU395], in the data set with MPNST cells sNF02.2 (sNF02.2, 72 hours drug treatment), the concentration for half-maximal inhibition (IC50) worked out at 1.5 µM. In addition, in [3], the “effect on growth of immortalized Schwann cells” value is given as “minimally affected”. For the same compound, the “apparent permeability Papp” value in data set [4] (20 μM, pH 7.0, 5 h, room temperature) turned out to be 5.707 ×10⁻⁶ cm/s. In data set [6], the “JHU395 remaining intact in plasma” value is recorded as “Over 80%”. In [7] (setting [17]), the “share of total DON measured in cells” value stood at 92% and the “share of total DON measured in plasma” value is listed as 8%. In [7] (after one hour), the “intact JHU395 in MPNST cells” value is given as “minimal” and the “intact JHU395 in plasma” value is reported as “detected”. Further, in data set [8] (setting [18]), the DON in jejunum turned out to be 0.18 nmol/g, the DON in plasma came out at 0.91 nmol/mL and the “small intestine-to-plasma DON ratio” value is 0.20. Besides, in [8] (setting [19]), the “DON plasma AUC” value is 0.977 µM·h, the “DON tumor AUC” value came out at 2.496 nmol·h/g and the “DON tumor Cmax” value worked out at 1.8 nmol/g. Also, the “accumulation of DON in GI tissue versus plasma” value in data set [8] (mice, full time-dependent pharmacokinetic analysis) is recorded as “no accumulation”. Besides, the “tolerability of dosing regimen” value in [9] is given as “well-tolerated”. Besides, the “tumor volume at end of treatment” value with murine flank MPNST is 1045 mm^3. In the data set with glutamine utilization (flank MPNST mice, vehicle 475 nmol/ml, p≤0.0001), this compound displayed a plasma glutamine of 729 nmol/mL. For the same compound, in the data set with glutamine utilization (flank MPNST mice, vehicle 1293 nmol/g, p≤0.001), the tumor glutamine worked out at 2096 nmol/g. In addition, the “increase in plasma glutamine” value in the data set on glutamine utilization (non-tumored mice, versus vehicle) is given as 25%. Also, the plasma glutamine in the data set on glutamine utilization (non-tumored mice, vehicle 830 nmol/ml, p≤0.01) came to 1036 nmol/mL. Further, the “change from starting weight” value in [10] (flank MPNST mice, 14 days oral dosing) is listed as no more than 10%. Moreover, the “jejunal histology versus vehicle” value in [10] (subset of animals, after 14 days oral dosing) was “No differences”. Also, the brain histology postmortem entry in [10] (subset of brains, after 14 days oral dosing) was “no gross changes nor cortical vacuolization”. Also, in the data set “Modified Irwin assay”, the “modified Irwin battery, autonomic and somatomotor function” value is “performed similarly”; the “grip time from an inverted wire” value is given as “unaffected”. Besides, in data set [11], the “fold increase of tumor FGAR versus vehicle” value was 75 fold. Besides, the “tumor FGAR” value in [11] (vehicle 3.4 nmol/g, p≤0.01) came out at 254.4 nmol/g. In addition, in data set [12], the “^15N2-glutamine isotopologue enrichment in IMP, AMP, GMP versus vehicle” value is “significantly lower enrichment”. The “prodrug remaining intact in plasma” value in data set [13] is given as 83–88%. Also, the DON brain-to-plasma ratio in data set [14] (DON or JHU395-derived DON) is listed as 1.38. In addition, the “DON exposure in plasma AUC0→t” value in data set [14] (equimolar dose of DON or JHU395) is 5.7 µM·h. In addition, in data set [14], the “enhancement of DON brain-to-plasma ratio (JHU395 vs DON)” value is listed as 9.3.
`NC(=O)CC[C@H](N)C(=O)O` [glutamine]: the EC50 in [15] is 209 µM; in data set [16] it was 64.5 µM.
Consider `O=C1CCCN1CC#CCN1CCCC1` [oxotremorine, reference compound], for which the “modified Irwin battery, autonomic and somatomotor function” value in “Modified Irwin assay” was “induced significant adverse effects”.

A word on the IC50: it is the concentration that gives 50% inhibition. Broadly, the Papp is a coefficient for how fast a substance crosses the barrier. High values mean ready permeation, low ones poor permeation. One may read the EC50 as the midpoint of the concentration-response curve.
